Experimental data of several laboratories.
Compare with care: the assays were run in different laboratories.
Target: Serine/threonine-protein kinase PAK 5 (PAK5, Homo sapiens, UniProt Q9P286)

For `CN(CCCC(F)(F)F)c1nccc(-c2cnn3ncccc23)n1`, the remaining binding was 100% (binding; 1 µM).
For `Nc1ncc2c(n1)-c1c([nH]c3ccc(C#CC4CC4)cc13)CCCC2`, the remaining binding was 97% (binding, competition with immobilised ligand; 1 µM).
The remaining binding of `CS(=O)(=O)c1cc(C2(NC(=O)c3cncc4c3cnn4-c3ccc(F)cc3)CC2)ccn1` is reported as 100% (cell-free assay, competition with immobilised ligand; 1 µM).
`CN(C)c1ncc(F)c(-c2cnn3ncccc23)n1` gave a remaining binding of 76% (binding; 1 µM).
`CO[C@H]1CC[C@H](CNc2ccc(S(=O)(=O)NC(=O)c3ccc(N4CCN(CC5=C(c6ccc(Cl)cc6)CC(C)(C)CC5)CC4)cc3Oc3cnc4[nH]ccc4c3)cc2[N+](=O)[O-])CC1` has a remaining binding of 99% (cell-free assay, competition with immobilised ligand; 1 µM).
`O=C(NCCCN1CCOCC1)c1ccc(Nc2nccc(-c3cc4ccccc4s3)n2)cc1` gave a remaining binding of 81% (binding, competition with immobilised ligand; 1 µM).
The remaining binding of `CN(C)CC#Cc1ccc(OCCCc2sc(N3CCc4cccc(C(=O)Nc5nc6ccccc6s5)c4C3)nc2C(=O)O)c(F)c1` is reported as 91% (cell-free assay, competition with immobilised ligand; 1 µM).
For `CC1CCCN1c1nccc(-c2cnn3ncccc23)n1` (centres unmarked), the remaining binding was 70% (binding; 1 µM).
For `COc1ncc2cc3ccccc3nc2c1C#N`, the remaining binding was 100% (cell-free assay, competition with immobilised ligand; 5 µM).
`COc1ccc2c(O[C@@H]3C[C@H]4C(=O)N[C@]5(C(=O)O)CC5/C=C\CCCCC[C@H](NC(=O)OC5CCCC5)C(=O)N4C3)cc(-c3csc(NC(=O)C(C)C)n3)nc2c1C` (some centres unmarked) has a remaining binding of 100% (cell-free assay, competition with immobilised ligand; 1 µM).
The remaining binding of `O=C(c1ccc(Nc2nccc(-c3cc4ccccc4s3)n2)cc1)N1CCC(N2CCCC2)CC1` is reported as 79% (binding, competition with immobilised ligand; 1 µM).
The remaining binding of `N[C@H]1CCN(c2nccc(-c3cnn4ncccc34)n2)C1` is reported as 100% (binding; 1 µM).
`O=C(Nc1c[nH]nc1C(=O)NC1CCNCC1)c1cc(F)cc(F)c1` has a remaining binding of 100% (binding, competition with immobilised ligand; 1 µM).
`O=C(c1ccc(Nc2ncc(Cl)c(-c3cc4ccccc4s3)n2)cc1)N1CCC(N2CCCC2)CC1` gave a remaining binding of 77% (binding, competition with immobilised ligand; 1 µM).
`c1cnn2ncc(-c3ccnc(N4CCC45COC5)n3)c2c1` gave a remaining binding of 85% (binding; 1 µM).
With `C[C@@H]1CN(c2cc(-c3n[nH]c4ccc(OC5(C)CC5)cc34)ncn2)C[C@H](C)O1` the remaining binding was 86% (cell-free assay, competition with immobilised ligand; 0.1 µM).
With `F[C@@H]1CCN(c2nccc(-c3cnn4ncccc34)n2)C1` the remaining binding was 100% (binding; 1 µM).
`COc1cnc(Nc2cccc(S(N)(=O)=O)c2)nc1N1CCN(c2ccccc2)CC1` has a remaining binding of 69% (binding, competition with immobilised ligand; 1 µM).
For `CNCc1ccccc1-c1csc([C@H](C)Nc2nc(C)nc3cc(OC)c(OC)cc23)c1`, the remaining binding was 100% (cell-free assay, competition with immobilised ligand; 1 µM).
For `c1cncc(-c2cccc(Nc3nccc(NC4CCCCC4)n3)c2)c1`, the remaining binding was 76% (binding, competition with immobilised ligand; 10 µM).
